Columns and labels:
[1] = melting temperature; fluorescence melt of hairpins on a sequencing array, two-state fit, raised by 9.35 °C to match UV melts; settings: sodium 0.088 M
Method in brief: (§1)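 Melting temperature and folding enthalpy were derived from bootstrapped two-state fits. The fitted temperatures were raised by 9.35 °C to agree with UV melts, and four replicates were combined by inverse variance. The underlying data were Cy3 fluorescence images of library hairpins, with annealed Cy3 and quencher oligos, on a sequenced MiSeq flow cell in 50 mM Na-HEPES pH 8.0, 25 mM NaCl, taken in 2.5 °C steps up to 60 °C, normalised to pre-quench Cy3 and to control constructs.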

[2] = folding enthalpy; higher = less favourable; fluorescence melt of hairpins on a sequencing array, two-state fit; settings: sodium 0.088 M
Method in brief: as §1

| Sequence | Tm [1] [°C] | folding enthalpy [2] [kcal/mol] |
| --- | --- | --- |
| GTGGCCGAAAGGCGACAC ((((((....)))..))) | 57.4 | -14 |
| GTGGCCGAAAGGCTACAC ((((((....)))..))) | 58.2 | -13.5 |
| GTGGCTGGAAACAGCTAC ((.((((....)))).)) | 53.9 | -29.3 |
| GTGGCTGGAAACAGTCAC (((.(((....))).))) | 55.1 | -36.9 |
| GTGGCTGGAAACAGTCGC (.(.(((....))).).) | 47 | -24.6 |
| GTGGCTGGAAACGGCCAC (((((.(....).))))) | 64 | -47.5 |
| GTGGCTGGAAACGGCTAC ((.((.(....).)).)) | 44 | -24.2 |
| GTGGCTGGAAACGGTCAC (((.(.(....).).))) | 44.5 | -30.7 |
| GTGGCTTCGAAAGAACAC (((..(((....)))))) | 29.7 | -8.99 |
| GTGGGAGGAAACTCTCAC (((.(((....))).))) | 48.7 | -39.1 |
| GTGGGCGCGAAAGCGCAC (((..(((....)))))) | 67.9 | -16.4 |
| GTGGGCGGAAACGCCTGC (..((((....))))..) | 47 | -13.2 |
| GTGGGGGGAAACCCCTGC (..((((....))))..) | 42.3 | -11.5 |
| GTGGGGGGAAACCTCCGC (.((.((....)).)).) | 45.4 | -25.4 |
| GTGGGGGGAAACTCCCGC (.(((.(....).))).) | 48.8 | -21.4 |
| GTGGGTGGAAACACTCGC (.(.(((....))).).) | 42 | -24.7 |
| GTGGGTGGAAACATCCAC ((((.((....)).)))) | 53.5 | -32.4 |
| GTGGGTGGAAACGCCCAC (((((.(....).))))) | 61.8 | -40.3 |
| GTGGGTGGAAACGCTCAC (((.(.(....).).))) | 40.6 | -33 |
| GTGGGTTCGAAAGAACAC (((..(((....)))))) | 57.4 | -27 |
| GTGGTACGAAAGTAGCAC (((.(((....))).))) | 63.2 | -42 |
| GTGGTAGGAAACTGTCAC (((..((....))..))) | 32.9 | -17.3 |
| GTGGTCCGAAAGGATCAC (((.(((....))).))) | 60.4 | -41.1 |

| Sequence | Tm [1] [°C] | folding enthalpy [2] [kcal/mol] |
| --- | --- | --- |
| GTGGTCGAAAGACAGCAC ((((((....)))..))) | 40.6 | -16.9 |
| GTGGTCGGAAACGGTCAC (((..((....))..))) | 44.2 | -23 |
| GTGGTGAAAACCAC (((((....))))) | 58 | -27.3 |
| GTGGTGGGAAACTGCCAC ((((..(....)..)))) | 49.1 | -29.2 |
| GTGGTTCCGAAAGGACAC (((..(((....)))))) | 40 | -17.3 |
| GTGGTTCGAAAGAACAC (((.(((....)))))) | 47.8 | -16.8 |
| GTGGTTGGAAACAACCAC (((((((....))))))) | 65.7 | -44.5 |
| GTGGTTGGAAACAATCGC (.(.(((....))).).) | 35 | -23.3 |
| GTGGTTGGAAACAGCTAC ((.(.((....)).).)) | 33.1 | -23.3 |
| GTGTAACGAAAGTTGCAC (((.(((....))).))) | 53.6 | -33 |
| GTGTAAGCGAAAGCTCAC (((..(((....)))))) | 44.9 | -19.3 |
| GTGTAAGGAAACTTACAC (((((((....))))))) | 54.2 | -42.2 |
| GTGTAATCGAAAGATCAC (((..(((....)))))) | 33.8 | -23.9 |
| GTGTACCGAAAGGTCAC (((.(((....)))))) | 53 | -30.5 |
| GTGTACCGAAAGGTGCAC (((.(((....))).))) | 65.2 | -34.1 |
| GTGTACGAAAGTACGCAC ((((((....)))..))) | 49.9 | -14.5 |
| GTGTACGAAAGTAGACAC ((((((....)))..))) | 40.8 | -22.7 |
| GTGTACGAAAGTAGCCAC ((((((....)))..))) | 31.9 | -14.2 |
| GTGTACGAAAGTATGCAC ((((((....)))..))) | 35.6 | -17.7 |
| GTGTACGGAAACGCACAC ((((.((....)).)))) | 49.1 | -38.1 |
| GTGTACGGAAACGTACAC (((((((....))))))) | 67.2 | -33.6 |
| GTGTACGGAAACGTACGC (.(((((....))))).) | 55.1 | -20.6 |
| GTGTAGACGAAAGTCCAC (((..(((....)))))) | 42.8 | -20.6 |

| Sequence | Tm [1] [°C] | folding enthalpy [2] [kcal/mol] |
| --- | --- | --- |
| GTGTAGGGAAACCTACAC (((((((....))))))) | 61.5 | -41.1 |
| GTGTAGGGAAACTTACAC (((((.(....).))))) | 42 | -21.3 |
| GTGTATACGAAAGTACAC (((..(((....)))))) | 41.1 | -23.2 |
| GTGTATCCGAAAGGACAC (((..(((....)))))) | 42.2 | -21.6 |
| GTGTATCGAAAGATGCAC (((.(((....))).))) | 53.6 | -41.9 |
| GTGTCAGGAAACCAACAC ((((..(....)..)))) | 28 | -13.5 |
| GTGTCCGAAAGGAGACAC ((((((....)))..))) | 50.7 | -21.7 |
| GTGTCCGAAAGGATCCAC ((((((....)))..))) | 32.7 | -10.4 |
| GTGTCCGGAAACGGGTAC ((..(((....)))..)) | 42.4 | -20 |
| GTGTCGAAAGACAC (((((....))))) | 68 | -25.7 |
| GTGTCGCGAAAGCGCCAC (((.(((....))).))) | 57.7 | -25.7 |
| GTGTCGGGAAACTGACGC (.(((.(....).))).) | 45.5 | -24.5 |
| GTGTCTACGAAAGTACAC (((..(((....)))))) | 38.5 | -13.2 |
| GTGTCTGGAAACAGACGC (.(((((....))))).) | 54.7 | -33.4 |
| GTGTCTGGAAACAGGCAC (((.(((....))).))) | 54.5 | -33.4 |
| GTGTGACGAAAGTCTCAC (((.(((....))).))) | 55.9 | -31.9 |
| GTGTGAGGAAACTTACAC ((((.((....)).)))) | 43.9 | -37.6 |
| GTGTGCCGAAAGGCCCAC (((.(((....))).))) | 53.1 | -25.3 |
| GTGTGCCGAAAGGCTCAC (((.(((....))).))) | 61.2 | -31.5 |
| GTGTGCGAAAGCAAGCAC ((((((....)))..))) | 43.5 | -18.9 |
| GTGTGCGAAAGCACCCAC ((((((....)))..))) | 39.3 | -8.11 |
| GTGTGCGGAAACGTGCAC (((..((....))..))) | 52.9 | -38.2 |
| GTGTGGCGAAAGCCTCAC (((.(((....))).))) | 58.9 | -29.7 |

| Sequence | Tm [1] [°C] | folding enthalpy [2] [kcal/mol] |
| --- | --- | --- |
| GTGTGTGGAAACACATAC ((.((((....)))).)) | 50 | -20.3 |
| GTGTGTGGAAACACGCAC (((.(((....))).))) | 58.7 | -40 |
| GTGTGTGGAAACGCACAC (((((.(....).))))) | 56.5 | -36.2 |
| GTGTTACGAAAGTAGCAC (((.(((....))).))) | 53.9 | -35.7 |
| GTGTTAGGAAACTGACAC ((((.((....)).)))) | 46.1 | -33.8 |
| GTGTTCCGAAAGGACAC (((.(((....)))))) | 53.8 | -32.8 |
| GTGTTCGAAAGAAACCAC ((((((....)))..))) | 27.4 | -10.4 |
| GTGTTCGAAAGAAAGCAC ((((((....)))..))) | 27.5 | -12.8 |
| GTGTTCGAAAGAAGGCAC ((((((....)))..))) | 28.6 | -22 |
| GTGTTCGCGAAAGCGCAC (((..(((....)))))) | 45.2 | -18.1 |
| GTGTTCGGAAACGAGCAC (((.(((....))).))) | 53.8 | -40.4 |
| GTGTTCGGAAACGAGTAC ((..(((....)))..)) | 31.2 | -18.9 |
| GTGTTGACGAAAGTCCAC (((..(((....)))))) | 41.6 | -19.6 |
| GTGTTGGGAAACCAATGC (..((((....))))..) | 38 | -25.2 |
| GTGTTGTCGAAAGACCAC (((..(((....)))))) | 42.4 | -21.6 |
| GTGTTTCGAAAGAAGCAC (((.(((....))).))) | 51 | -38.1 |
| GTGTTTGGAAACGAACAC (((((.(....).))))) | 49.5 | -35.8 |
| GTTAAACGAAAGTTAAAC (((.(((....))).))) | 34.2 | -17.7 |
| GTTAAAGGAAACTTTAAC (((((((....))))))) | 46.6 | -34.6 |
| GTTAAGACGAAAGTCAAC (((..(((....)))))) | 30.1 | -11.8 |
| GTTAATCGAAAGATAAAC (((.(((....))).))) | 31.6 | -20.7 |
| GTTAATGGAAACATTAGC (.(((((....))))).) | 34.8 | -20.7 |

Source: the array DNA melting data of Ke et al. (doi:10.1101/2024.01.08.574731)
